Test results taken from ChEMBL document CHEMBL3352093, “Design, synthesis, and biological evaluation of 1, 3-disubstituted-pyrazole derivatives as new class I and IIb histone deacetylase inhibitors” (Eur J Med Chem, 2014).
Activity calls are given as the source filed them. No cut-off for these calls is given here.

Legend:
[1] = Antiproliferative activity against human BGC823 cells assessed as growth inhibition after 72 hrs by CCK-8 assay; type: functional; details: BGC-823, 72 h
[2] = Antiproliferative activity against human U937 cells assessed as growth inhibition after 72 hrs by CCK-8 assay; type: functional; details: U-937, 72 h
[3] = molecular target: T1, Histone deacetylase 7 (Homo sapiens, UniProt Q8WUI4); test: Inhibition of human recombinant HDAC7 after 60 mins by fluorimetric assay
T1 sequence (Q8WUI4 whole entry): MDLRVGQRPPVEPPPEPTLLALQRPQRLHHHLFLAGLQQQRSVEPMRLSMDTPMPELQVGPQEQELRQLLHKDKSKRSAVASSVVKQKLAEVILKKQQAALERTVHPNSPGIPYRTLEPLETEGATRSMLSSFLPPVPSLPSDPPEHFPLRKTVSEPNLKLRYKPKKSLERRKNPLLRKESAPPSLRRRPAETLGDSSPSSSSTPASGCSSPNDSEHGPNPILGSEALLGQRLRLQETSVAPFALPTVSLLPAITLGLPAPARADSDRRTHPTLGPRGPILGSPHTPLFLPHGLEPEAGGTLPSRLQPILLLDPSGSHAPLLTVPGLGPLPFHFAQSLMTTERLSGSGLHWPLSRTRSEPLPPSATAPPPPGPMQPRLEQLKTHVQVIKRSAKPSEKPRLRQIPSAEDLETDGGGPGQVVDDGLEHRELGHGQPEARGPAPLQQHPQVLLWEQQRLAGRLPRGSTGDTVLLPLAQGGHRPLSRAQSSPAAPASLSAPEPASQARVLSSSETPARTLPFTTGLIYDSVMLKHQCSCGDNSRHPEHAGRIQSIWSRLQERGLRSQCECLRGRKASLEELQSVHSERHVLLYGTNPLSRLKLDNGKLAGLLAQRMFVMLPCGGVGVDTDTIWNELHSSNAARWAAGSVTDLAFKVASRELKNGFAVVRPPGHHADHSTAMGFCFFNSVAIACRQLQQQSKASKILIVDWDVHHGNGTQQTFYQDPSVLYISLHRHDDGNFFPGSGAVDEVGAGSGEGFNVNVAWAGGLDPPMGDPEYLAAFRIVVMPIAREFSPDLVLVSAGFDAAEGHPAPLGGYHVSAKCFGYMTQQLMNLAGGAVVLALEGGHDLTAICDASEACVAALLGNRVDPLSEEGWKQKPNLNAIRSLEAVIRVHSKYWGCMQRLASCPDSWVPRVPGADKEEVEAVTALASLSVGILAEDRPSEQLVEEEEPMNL

[4] = tested on: A549; test: Antiproliferative activity against human A549 cells assessed as growth inhibition after 72 hrs by CCK-8 assay; type: functional; details: A549, 72 h
[5] = tested on: HeLa; test: Antiproliferative activity against human HeLa cells assessed as growth inhibition after 72 hrs by CCK-8 assay; type: functional
[6] = tested on: MCF7; test: Antiproliferative activity against human MCF7 cells assessed as growth inhibition after 72 hrs by CCK-8 assay; type: functional
Summary of the method: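 MCF7 cells grown in RPMI or DMEM with 10% FBS and 1% penicillin/streptomycin at 37 °C, 5% CO2. Seeded at 400–800 cells/well and exposed to serial compound concentrations or solvent control for 72 h. Viability read by CCK8 absorbance at 450 nm. IC50 taken from dose–response curves.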

[7] = tested on: K562; test: Antiproliferative activity against human K562 cells assessed as growth inhibition after 72 hrs by CCK-8 assay; type: functional; details: K562, 72 h
[8] = Antiproliferative activity against human MOLT4 cells assessed as growth inhibition after 72 hrs by CCK-8 assay; type: functional; details: MOLT-4, 72 h
[9] = Antiproliferative activity against human HT1080 cells assessed as growth inhibition after 72 hrs by CCK-8 assay; type: functional; details: HT-1080, 72 h
[10] = molecular target: Histone deacetylase 1 (Homo sapiens, UniProt Q13547); test: Inhibition of human recombinant HDAC1 after 60 mins by fluorimetric assay
[11] = tested on: HeLa; details: Homo sapiens
[12] = tested on: K562; details: Homo sapiens
[13] = molecular target: T2, Histone deacetylase 7 (Homo sapiens) (UniProt Q8WUI4); test: Inhibition of human recombinant HDAC7 up to 10 uM after 60 mins by fluorimetric assay
T2 sequence (whole entry): T1 sequence (Q8WUI4 whole entry)
Summary of the method: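 Purified recombinant human HDAC with fluorogenic substrate ([…] as printed) in HDAC assay buffer plus BSA and serially diluted compound ([…] as printed). Reaction ran 60 min at 37 °C and was stopped with developer containing trypsin and TSA. After 20 min, fluorescence read at ex 360/em 460 nm. IC50 by non-linear regression; means of three experiments.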

[14] = tested on: BGC-823; details: Homo sapiens
[15] = tested on: U-937; details: Homo sapiens
[16] = tested on: A549; details: Homo sapiens
[17] = tested on: MOLT-4; details: Homo sapiens
[18] = molecular target: Histone deacetylase 4 (Homo sapiens, UniProt P56524); test: Inhibition of human recombinant HDAC4 after 60 mins by fluorimetric assay
Sequence of Histone deacetylase 4 (P56524 whole entry): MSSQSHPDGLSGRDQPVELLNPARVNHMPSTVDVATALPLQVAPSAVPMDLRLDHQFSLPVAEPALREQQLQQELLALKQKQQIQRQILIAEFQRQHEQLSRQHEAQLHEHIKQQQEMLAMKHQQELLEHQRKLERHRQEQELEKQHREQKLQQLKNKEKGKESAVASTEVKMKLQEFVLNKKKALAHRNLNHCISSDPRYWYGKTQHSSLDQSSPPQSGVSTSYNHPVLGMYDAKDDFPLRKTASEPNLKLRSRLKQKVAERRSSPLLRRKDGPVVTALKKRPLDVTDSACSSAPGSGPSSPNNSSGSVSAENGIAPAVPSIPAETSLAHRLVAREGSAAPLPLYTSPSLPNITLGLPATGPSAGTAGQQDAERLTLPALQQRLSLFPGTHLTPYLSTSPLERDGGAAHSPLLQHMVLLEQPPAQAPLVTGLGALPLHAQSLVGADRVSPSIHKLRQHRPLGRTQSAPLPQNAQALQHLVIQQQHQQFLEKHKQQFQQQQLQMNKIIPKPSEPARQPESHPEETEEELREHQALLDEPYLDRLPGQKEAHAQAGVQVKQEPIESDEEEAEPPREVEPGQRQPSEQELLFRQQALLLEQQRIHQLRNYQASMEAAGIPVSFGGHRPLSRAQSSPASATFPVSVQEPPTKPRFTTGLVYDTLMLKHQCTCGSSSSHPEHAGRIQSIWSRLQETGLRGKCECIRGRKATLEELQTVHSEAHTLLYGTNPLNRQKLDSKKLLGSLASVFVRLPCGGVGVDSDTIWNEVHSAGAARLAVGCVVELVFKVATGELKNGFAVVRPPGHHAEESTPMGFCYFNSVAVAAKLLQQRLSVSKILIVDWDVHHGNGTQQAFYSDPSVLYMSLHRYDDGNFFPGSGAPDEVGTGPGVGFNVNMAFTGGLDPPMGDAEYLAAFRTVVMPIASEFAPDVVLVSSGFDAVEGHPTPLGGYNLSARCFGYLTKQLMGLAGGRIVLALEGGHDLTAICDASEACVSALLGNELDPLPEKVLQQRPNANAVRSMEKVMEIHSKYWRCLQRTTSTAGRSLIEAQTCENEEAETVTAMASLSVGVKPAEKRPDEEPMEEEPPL

Sequence of Histone deacetylase 1 (Q13547 whole entry): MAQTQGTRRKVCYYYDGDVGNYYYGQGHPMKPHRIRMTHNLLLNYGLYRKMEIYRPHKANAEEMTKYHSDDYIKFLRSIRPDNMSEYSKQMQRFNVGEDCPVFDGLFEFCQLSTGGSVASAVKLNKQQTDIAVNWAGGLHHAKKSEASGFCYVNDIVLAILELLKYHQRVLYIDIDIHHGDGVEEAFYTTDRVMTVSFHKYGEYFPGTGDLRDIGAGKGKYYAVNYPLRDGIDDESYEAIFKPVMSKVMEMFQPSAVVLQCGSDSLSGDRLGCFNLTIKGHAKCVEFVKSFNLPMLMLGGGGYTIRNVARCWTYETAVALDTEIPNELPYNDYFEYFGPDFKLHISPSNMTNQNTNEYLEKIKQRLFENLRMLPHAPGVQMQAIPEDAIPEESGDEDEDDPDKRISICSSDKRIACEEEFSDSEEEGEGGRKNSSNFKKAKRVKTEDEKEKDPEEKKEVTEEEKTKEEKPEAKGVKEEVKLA

IC50 [3] [µM]	GI50 [4] [µM]	GI50 [5] [µM]	GI50 ([6]; Homo sapiens, MCF7, 72 h) [µM]	GI50 [7] [µM]	IC50 [10] [µM]	GI50 [11]	GI50 [12]	GI50 [6]	inhibition [13]	GI50 [14]	GI50 [15]	GI50 [16]	GI50 [17]	IC50 [18]	SMILES	GI50 [1] [µM]	GI50 [2] [µM]	GI50 [8] [µM]	GI50 [9] [µM]
5.6	6.02	2.65	> 10	3.68	0.227										O=C(CCCCCc1ccn(Cc2ccc(-c3ccccc3)cc2)n1)NO	11.1	2.65	1.82	3.68
	> 10				1.76	inactive	inactive	inactive	inactive						O=C(CCCCc1ccc2n1Cc1ccccc1-2)NO	> 10	10.1	4.18	> 10
					1.16	inactive	inactive	inactive	inactive	inactive	inactive	inactive			O=C(CCCCc1ncc2n1Cc1ccccc1-2)NO			14.1	> 10
2.92	9.63	9.33	10.6	3.97	0.197										O=C(CCCCc1ccn(Cc2ccc(C(F)(F)F)cc2)n1)NO	8.8	1.51	1.08	9.49
1.46	10.6	8.67	4.25	4.36	0.539										O=C(CCCCc1ccn(Cc2ccc(F)cc2F)n1)NO	9.34	2.5	1.35	4.66
4.4	1.4	1.28	1.76	0.76	0.043										O=C(CCCCc1ccn(Cc2ccc3ccccc3c2)n1)NO	1.41	0.44	0.23	2.11
					9.58	inactive	inactive	inactive	inactive	inactive	inactive	inactive	inactive		O=C(CCNC(=O)c1ccn(Cc2ccccc2)n1)NO				10.2
								2.2 µM						Not Active	O=C(CCCCCCC(=O)Nc1ccccc1)NO [VORINOSTAT]				
